According to PMC6489498 (Inorganic chemistry, 2017):
Like-named read-outs stand apart in the source and are kept apart here.

Experiments:
[1] = MBP hydroxyl pKa from pH-dependent optical spectra; type: physicochemical
CoCA = type: physicochemical, bovine; settings: calculated from first addition (3.75 μM MBP) to 38 μM CoCA; thione coordinated
Outline: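 UV-vis titration of 38 μM CoCA with MBP in 50 mM phosphate, pH 7.5. ΔA of protonated and deprotonated bands converted to concentrations using the εOH–εO− difference, then to mole fractions vs MBP added. Effective pKa calculated from the first addition (3.75 μM), […]. Shift expressed relative to the free-MBP hydroxyl pKa.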

ZnCA = settings: with ZnCA; ref 7 (Martin, et al); cited from earlier work
[2] = solution of the free MBP, pH varied (UV-vis optical spectra)

| pKa [1] | deprotonated form present at physiological pH ([1]; expected from pKa) | pKa [1, 2] | effective pKa (CoCA) | Compound | Ki (ZnCA) [mM] |
| --- | --- | --- | --- | --- | --- |
| 8.3 | ~ 15% | ~8.3 | 7.6 | Cc1cc(=S)c(O)co1 [ATM, 5-hydroxy-2-methyl-4H-pyran-4-thione] | 0.65 |
| 9 |  | ~9 | 8.3 | Cc1occc(=S)c1O [TM, 3-hydroxy-2-methyl-4H-pyran-4-thione] | 1.4 |
| 9.5 |  | ~9.5 | 8.4 | Oc1coccc1=S [TPMA, 3-hydroxy-4H-pyran-4-thione] | 1.1 |
